Hits are enriched below; roughly 1.5% of the tested compounds scored in any of these assays.
PTK2B oligo ant: antagonists of human Pyk2 oligomerization. Q14289. Q293 cells, Pyk2 FERM NanoBiT luminescence; stronger effect = lower value. z-score (the deposit names both 25 µM and 10 µM). 99,000 tested, 0.83% active. AID 1347419;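 active = Z-score of -3 or lower, scaled per plate to the spread of control and sample wells; inactive = z-score above -3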;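 note: negative z-score means lost luminescence so less FERM oligomerization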
Target sequence (Q14289 whole entry, looked up): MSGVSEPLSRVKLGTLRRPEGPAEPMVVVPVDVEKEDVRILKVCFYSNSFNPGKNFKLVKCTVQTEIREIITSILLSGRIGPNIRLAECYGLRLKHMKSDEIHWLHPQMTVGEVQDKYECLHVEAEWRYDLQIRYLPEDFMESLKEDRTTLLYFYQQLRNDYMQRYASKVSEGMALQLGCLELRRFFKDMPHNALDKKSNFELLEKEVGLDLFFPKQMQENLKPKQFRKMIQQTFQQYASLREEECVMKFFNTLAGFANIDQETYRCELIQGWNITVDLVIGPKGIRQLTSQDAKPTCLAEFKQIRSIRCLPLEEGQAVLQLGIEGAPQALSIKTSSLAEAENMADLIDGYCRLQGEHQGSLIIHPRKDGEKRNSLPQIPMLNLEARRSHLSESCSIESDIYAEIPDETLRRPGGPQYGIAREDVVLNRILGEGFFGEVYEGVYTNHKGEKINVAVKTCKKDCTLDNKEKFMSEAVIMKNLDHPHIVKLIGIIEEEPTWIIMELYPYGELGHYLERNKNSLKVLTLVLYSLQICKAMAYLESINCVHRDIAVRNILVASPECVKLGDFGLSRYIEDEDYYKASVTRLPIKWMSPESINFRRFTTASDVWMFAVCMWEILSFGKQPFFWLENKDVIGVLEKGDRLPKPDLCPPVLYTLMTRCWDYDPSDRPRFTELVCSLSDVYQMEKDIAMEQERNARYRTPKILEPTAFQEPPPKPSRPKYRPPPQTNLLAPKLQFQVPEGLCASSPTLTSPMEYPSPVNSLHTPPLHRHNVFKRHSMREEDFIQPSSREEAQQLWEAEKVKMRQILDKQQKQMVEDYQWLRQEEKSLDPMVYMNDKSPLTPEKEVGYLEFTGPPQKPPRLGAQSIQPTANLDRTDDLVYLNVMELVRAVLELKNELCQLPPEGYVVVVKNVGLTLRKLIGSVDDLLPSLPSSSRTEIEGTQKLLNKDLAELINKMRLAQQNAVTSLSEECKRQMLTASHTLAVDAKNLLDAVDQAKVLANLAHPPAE
PLK1 PBD inh: inhibitors of human Plk1 polo box domain binding; P53350; inhibition, %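 (tested at about 20 µM)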; Plk1 PBD phosphopeptide binding, fluorescence polarization; 97,000 tested, 0.13% active; in the data active = inhibition above about 34%, passing the limit was not always enough
AP complement: alternative pathway complement inhibition, orthogonal assay | 62,000 tested, 0.08% active | Human serum alternative complement pathway, LPS-coated ELISA, C3 deposition; tested in compound mixtures | inhibition, % at 5 µM;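 active = inhibition above 30% in each of the two pooled mixtures holding the compound, so the lower value exceeds 30%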;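 note: 0% = serum in Mg-EGTA without compound and 100% = EDTA serum blank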
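Test system: human serum complement alternative pathway, C3 deposition onto LPS / Medium: Mg2+-EGTA GVB++ buffer containing human serum at 1:15 dilution / Probe or stimulus: Plate-bound LPS / Times: 1 h at 37 °C / Signal: ELISA with HRP anti-human C3 antibody, TMB substrate, absorbance 450 nm / Measure: percent inhibition / Repeats: two pool placements per compound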
HePTP inh: blocks human HePTP tyrosine phosphatase; P35236; recombinant HePTP phosphatase activity, OD absorbance; inhibition, % at 20 µM; 110,000 tested, 0.64% active; AID 521; in the data active = inhibition above about 50%;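 note: plate controls were vehicle for no effect and reference inhibitor for full effect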
PLK1 inh: blocks human PLK1 kinase activity; AID 619; inhibition, % at 10 µM; 97,000 tested, 0.53% active; recombinant PLK1 kinase, TR-FRET peptide phosphorylation; P53350;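 active = inhibition of 50% or more in the single-concentration screen; inactive = inhibition below 50%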;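 note: 0% = DMSO max control and 100% = H-89 dihydrochloride min control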
HEK293 NFkB inh: lowers PMA/ionomycin-induced NF-kB signal in HEK293 cells; HEK-293 NF-kB luciferase reporter, luminescence; inhibition, % at 3 µM; 62,000 tested, 0.21% active;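 active = inhibition above the mean of all tested compounds plus 3 SD, cut at about 40% in these data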;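 note: 0% = stimulated DMSO wells and 100% = 10 µM reference inhibitor 5653914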
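System: NF-kB luciferase reporter HEK-293 cells | Replication: Single test | Control set: DMSO vs reference inhibitor | Evaluation: % inhibition | Schedule: 1 h pretreatment, 16 h stimulation, 37 °C | Probe or stimulus: PMA with ionomycin | Compound dosing: One dose, 3 µM | Detection: Luciferase luminescence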
* hit, by the source's call; . = not tested or not shown.

SMILES	PTK2B oligo ant	PLK1 PBD inh	AP complement	HePTP inh	PLK1 inh	HEK293 NFkB inh
Cc1cc(O)c(-c2n[nH]c3c2C(c2cccc(O)c2)N(Cc2cccnc2)C3=O)cc1Cl (centres undefined)	-3.9*	-14	8	6	-15	-3
Cn1c(SCC(=O)Nc2nccs2)nnc1-c1ccco1	0.72	10	.	.	28	.
CCOc1cc(/C=C2\SC(=S)NC2=O)ccc1OCc1c(C)no[n+]1[O-]	.	.	.	102*	.	.
C#CCn1c(S(=O)(=O)Cc2ccc(OC)cc2)nc(-c2ccccc2)c1-c1ccccc1	-3*	8	.	.	-13	.
Cc1ccc(C)c(C(=O)n2cnnc2N)c1	0.48	8	34*	2	54*	18
O=C(NCc1ccccn1)c1ccccc1[N+](=O)[O-]	.	.	.	11	.	.
CC(C)OCCCN1C(=O)c2[nH]nc(-c3ccccc3O)c2C1c1cccc(Cl)c1 (centres undefined)	-3.2*	-15	6	4	-1	7
CCOC(=O)C1=C(CC)Nc2ccccc2N=C1NC(=O)Nc1ccc(Cl)c(Cl)c1	-4.1*	-12	.	.	-9	.
Cc1cccc(NC(=O)c2cc(-c3ccc(Cl)cc3)nc3ccccc23)n1	.	.	.	-8	.	.
Cc1ccc(CN2CCNC(=O)C2CC(=O)O)cc1 (centres undefined)	.	-15	24	6	61*	2
CCC(Oc1ccccc1)C(=O)NCc1ccccc1 (centres undefined)	.	.	.	1	.	.
CC(=O)c1ccc(OCC(O)CN2CCOCC2)cc1 (centres undefined)	.	-19	8	5	65*	1
COc1ccc(-c2cn3cccnc3n2)cc1NC(=O)c1ccc(Br)o1	-3.2*	32	1	4	4	14
COc1cccc(NC(=O)Nc2ccc3c(c2)N(C)C(=O)CS3)c1	-4*	-21	.	.	-4	.
CC(C)n1c(SCCCc2ccccc2)nc2c1c(=O)[nH]c(=O)n2C	.	1	33*	8	-4	-16
Cc1ccc(C)n1-c1ccccc1C(=O)O	.	.	.	104*	.	.
CCOC(=O)c1ccc(N2C(=O)c3n[nH]c(C)c3C2c2ccccc2)cc1 (centres undefined)	-3.1*	-25	10	-5	1	22
Cc1ccc(C)c(N2CCN(C(=O)c3ccc(CS(=O)(=O)c4ccccc4C)o3)CC2)c1	-2.1	5	9	8	-10	29
Cc1oc(-c2ccccc2Cl)nc1CS(=O)CC(=O)NCc1cccs1 (centres undefined)	.	-9	.	.	-2	.
COc1ccc(-c2oc(/N=C/N3CCOCC3)c(C#N)c2-c2ccc(OC)cc2)cc1	-3.6*	-8	8	-1	-9	25
CCOC(=O)c1ccc(N/C=C/C(=O)c2ccc(Cl)cc2)cc1	.	.	.	0	.	.
O=C1NC(=S)S/C1=C\c1ccc(SCc2ccccc2)o1	1.8	.	.	.	.	.
Brc1ccc2[nH]ncc2c1	0.66	-6	14	-2	51*	-1
Cn1cccc1/C=C1/C(=O)NC(=S)N(c2cccc(Cl)c2)C1=O	.	.	.	101*	.	.
Cc1ccc([N+](=O)[O-])cc1-c1ccc(-c2nc3sc4c(c3c(=O)[nH]2)CCCC4)o1	.	.	.	-6	.	.
SMILES	PTK2B oligo ant	PLK1 PBD inh	AP complement	HePTP inh	PLK1 inh	HEK293 NFkB inh
COC(=O)C(C)Oc1ccc2ccc(=O)oc2c1 (centres undefined)	.	.	.	-14	.	.
C/C(=N\NC(=O)c1cc(C)[nH]n1)c1ccc(Cl)cc1	.	.	.	0	.	.
Cc1ccc(NC(=O)C(C)Sc2ccc(Cl)cc2)cc1 (centres undefined)	.	.	.	-12	.	.
COc1ccc(OC)c(C(c2nnnn2CCc2ccccc2)N2CCN(c3ccccc3)CC2)c1 (centres undefined)	-2.7	3	0	7	4	30
CCOC(=O)c1ccc(NC2=CC(=O)C(=O)c3ccccc32)cc1	-4.3*	23	.	.	-9	.
COc1ccc(CN(C(=O)CSc2nnc(-c3c[nH]c4ccccc34)o2)c2ccc(F)cc2)cc1OC	-4.2*	-3	.	.	-10	.
O=C(CSc1nc2ccccc2[nH]1)Nc1ccc(/C=C/c2ccccc2)cc1	.	.	.	9	.	.
OCCNc1ncnc2c1c(-c1ccccc1)c(-c1ccccc1)n2Cc1ccco1	-3.3*	-3	-19	.	-8	.
CC(=O)c1ccc(N2C(=O)c3ccc(Oc4ccc5c(c4)C(=O)N(c4ccc(C(C)=O)cc4)C5=O)cc3C2=O)cc1	.	.	.	6	.	.
COc1ccc(-n2c(=S)[nH]c3sc4c(c3c2=O)CC(C)(C)SC4)cc1	.	.	.	-16	.	.
COc1ccc(C2(C(=O)Nc3ncccc3C)CCCC2)cc1OC	.	.	.	6	.	.
Cc1c(C(=O)OC2CCCCC2)sc2nc[nH]c(=O)c12	-0.2	-1	14	4	68*	14
CCCCOC(=O)c1ccc(Nc2ncnc3nc[nH]c23)cc1	.	.	18	3	.	-6
CCOC(=O)c1cc2sccc2n1CC(=O)Nc1ccc2c(c1)OCCO2	-3.9*	11	14	6	-13	18
O=C(CSc1nnc(-c2cccs2)n1-c1ccccc1)c1ccccc1	.	.	.	-13	.	.
CN(C)c1ccc(NC(=O)C(=O)NCCC2=CCCCC2)cc1	.	.	.	-8	.	.
N#Cc1c2n(c3c(=O)n(Cc4ccc(Cl)cc4)cnc13)CCCCC2	-3.2*	20	19	2	2	21
COC(=O)c1sccc1NC(=O)c1cccc2ccccc12	.	.	.	0	.	.
CCCCn1c2nc3ccccc3nc2c2c(=O)n(C(C)CC)cnc21 (centres undefined)	-3.1*	15	16	6	-14	-1
Cc1ccc(N=Cc2c(C(F)(F)F)[nH]n(-c3ccccc3)c2=O)cc1	.	.	.	64*	.	.
COc1cc(OC)cc(C(=O)N(C(=O)c2cc(OC)cc(OC)c2)c2ncccc2C)c1	.	.	.	4	.	.
CCCOc1cccc(C(=O)Nc2cc(OC)c(OC)cc2C(=O)O)c1	.	.	.	2	.	.
COc1ccc(NC(=O)c2cc3cc(Br)ccc3oc2=O)c(OC)c1	.	.	.	10	.	.
CCc1nnc(NC(=O)CSc2nc(C)c3c(c2C#N)CCCC3)s1	-3.4*	4	.	6	-19	.
COc1ccc(Nc2nc(NCc3ccco3)nc(N/N=C/c3ccccc3)n2)cc1	-3.2*	19	.	.	-7	.
SMILES	PTK2B oligo ant	PLK1 PBD inh	AP complement	HePTP inh	PLK1 inh	HEK293 NFkB inh
Cc1ccc(C)n1-c1ccc(SCC(=O)O)cc1	.	.	.	103*	.	.
O=c1nc(-c2ccccc2)c2cc(Cl)ccc2[nH]1	-0.08	-9	.	16	-16	19
CCOc1ccc(-c2nc(N)ncc2Oc2ccccc2Br)c(O)c1	-2.2	6	.	.	-7	.
Cn1ccnc1Sc1nc(Nc2ccccc2)nc(Nc2ccccc2)n1	.	.	.	-4	.	.
Fc1c(F)c(F)c(SCCc2ccncc2)c(F)c1F	.	.	.	5	.	.
CC(C)Sc1nc(N2CCOCC2)c2c(c1C#N)CC(C)(C)SC2	-1.2	.	-6	7	.	16
